Test results: ChEMBL document CHEMBL4052717, “Novel 3H-[1,2,3]triazolo[4,5-c]pyridine derivatives as GPR119 agonists: Synthesis and structure-activity/solubility relationships” (Bioorg Med Chem, 2017)
Values after ≈ are worked out from the molar mass of the structure shown.

Key:
[1] = Thermodynamic solubility of the compound in pH 6.8 phosphate buffer after 24 hrs by HPLC analysis; format: physicochemical; conditions: read-out: Therm_solubility
In short: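 Excess solid in pH 6.8 phosphate buffer was shaken 24 h at 25 °C and centrifuged (3000 and 11000 rpm, 10 min). Supernatant was diluted in 50% aqueous acetonitrile and quantified by reversed-phase HPLC (0.1% phosphoric acid/acetonitrile, 40 °C column, UV 210 nm).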

[2] = Drug metabolism in human liver microsomes assessed per mg protein after 15 mins; format: ADME, microsome; conditions: read-out: Drug metabolism
In short: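 Compound was incubated 15 min with human liver microsomes at 1 mg protein/mL; the value is reported as percent metabolized.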

[3] = biological target: T1, Glucose-dependent insulinotropic receptor (Homo sapiens, UniProt Q8TDV5); test: Agonist activity at human GPR119 expressed in Flp-In-T-Rex-HEK293 cells assessed as stimulation of cAMP level measured after 30 mins by HTRF assay; format: functional, cell-based
T1 sequence (Q8TDV5 whole entry): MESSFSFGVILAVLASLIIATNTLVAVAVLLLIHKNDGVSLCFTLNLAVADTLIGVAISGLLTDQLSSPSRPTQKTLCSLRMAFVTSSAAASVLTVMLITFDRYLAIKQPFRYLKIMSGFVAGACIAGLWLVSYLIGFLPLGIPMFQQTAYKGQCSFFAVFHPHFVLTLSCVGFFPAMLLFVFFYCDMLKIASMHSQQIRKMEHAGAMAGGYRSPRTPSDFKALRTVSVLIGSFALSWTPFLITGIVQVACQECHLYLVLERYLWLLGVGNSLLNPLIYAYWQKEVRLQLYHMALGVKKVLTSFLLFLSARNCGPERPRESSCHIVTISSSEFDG
In short: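 Flp-In-T-Rex-HEK293 cells overexpressing human GPR119 were induced with tetracycline for 24 h, then seeded at 5000 cells/well in DMEM with 1 mM IBMX and 0.01% BSA. Cells were exposed to compound for 30 min at 37 °C, and cAMP was read by HTRF (HiRange kit). Basal cAMP was subtracted, and EC50 is the concentration giving 50% of maximal response on dose-response curves.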

[4] = Permeability of the compound at pH 6.2 by PAMPA; format: physicochemical; conditions: read-out: permeability
[5] = Volume of distribution at steady state in Sprague-Dawley rat at 3 mg/kg, iv administered as single dose by LC-MS/MS analysis; format: ADME, organism-based; conditions: in vivo, read-out: Vdss
In short: (§1)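 Fasted male Sprague-Dawley rats received a single dose, either 3 mg/kg iv in 20% 2-hydroxypropyl-β-cyclodextrin or 10 mg/kg orally in 0.5% methylcellulose with 0.1% Tween80. Tail-vein blood was taken at each time point and spun to plasma. Analyte was quantified by LC-MS/MS, and parameters were derived by non-compartmental analysis.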

[6] = Half life in Sprague-Dawley rat at 3 mg/kg, iv administered as single dose by LC-MS/MS analysis; format: ADME, organism-based; conditions: in vivo; in short: as §1
[7] = Oral bioavailability in Sprague-Dawley rat at 10 mg/kg administered as single dose by LC-MS/MS analysis; format: ADME, organism-based; conditions: in vivo; in short: as §1
[8] = AUC (0 to infinity) in Sprague-Dawley rat at 10 mg/kg, po administered as single dose by LC-MS/MS analysis; format: ADME, organism-based; set-up: dose 10 mg/kg, route oral, time infinity; conditions: in vivo; in short: as §1
[9] = Clearance in Sprague-Dawley rat at 3 mg/kg, iv administered as single dose by LC-MS/MS analysis; format: ADME, organism-based; conditions: in vivo; in short: as §1

Row | SMILES | solubility thermodynamic at 24 h [1] [µM] | EC50 [3] [nM] | further results
1 | CC(C)(OC(=O)N1CCC(n2ncc3cc(-c4ccc(S(C)(=O)=O)cc4)ncc32)CC1)C(F)F | 0.28 (≈ 0.138 µg/mL) | – | –
2 | CC(C)OC(=O)N1CCC(n2ncc3cc(-c4ccc(S(C)(=O)=O)cc4)ncc32)CC1 | 1.51 (≈ 0.668 µg/mL) | – | –
3 | CC(C)COC(=O)N1CCC(n2ncc3cc(-c4ccc(S(C)(=O)=O)cc4)ncc32)CC1 | 1.18 (≈ 0.539 µg/mL) | – | –
4 | CCNC(=O)c1cc(F)c(-c2cc3cnn(C4CCN(C(=O)OC(C)C)CC4)c3cn2)cc1F | 2.84 (≈ 1.34 µg/mL) | – | metabolised at 0.25 h [2]: 12.4%
5 | CCc1cnc(N2CCC(n3ncc4cc(-c5ccc(S(C)(=O)=O)cc5)ncc43)CC2)nc1 | 0.26 (≈ 0.12 µg/mL) | – | –
6 | CCc1cnc(N2CCC(n3nnc4cc(-c5ccc(S(C)(=O)=O)cc5)ncc43)CC2)nc1 | 0.28 (≈ 0.13 µg/mL) | 21 | –
7 | CCNC(=O)c1c(C)cc(-c2cc3nnn(C4CCN(c5ncc(CC)cn5)CC4)c3cn2)cc1C | 5.01 (≈ 2.43 µg/mL) | 27 | –
8 | CCNC(=O)c1ccc(-c2cc3nnn(C4CCN(c5ncc(CC)cn5)CC4)c3cn2)cc1Cl | < 0.16 | 18 | –
9 | CCNC(=O)c1ccc(-c2cc3nnn(C4CCN(c5ncc(CC)cn5)CC4)c3cn2)c(F)c1F | – | 10 | –
10 | CC(C)OC(=O)N1CCC(n2nnc3cc(-c4cc(F)c(C(=O)N5CCC5)cc4F)ncc32)CC1 | 2.7 (≈ 1.31 µg/mL) | 61 | metabolised at 0.25 h [2]: 5.4%
11 | CCc1cnc(N2CCC(n3nnc4cc(-c5ccc(S(C)(=O)=O)c(F)c5)ncc43)CC2)nc1 | < 0.15 | 9 | –
12 | CCNC(=O)c1ccc(-c2cc3nnn(C4CCN(c5ncc(CC)cn5)CC4)c3cn2)c(C(F)(F)F)c1 | 1.2 (≈ 0.629 µg/mL) | 60 | –
13 | CCNC(=O)c1ccc(-c2cc3nnn(C4CCN(c5ncc(CC)cn5)CC4)c3cn2)cc1C(F)(F)F | 0.51 (≈ 0.268 µg/mL) | 39 | –
14 | CCNC(=O)c1cc(F)c(-c2cc3nnn(C4CCN(C(=O)OC(C)C)CC4)c3cn2)cc1F | 5.5 (≈ 2.6 µg/mL) | 37 | metabolised at 0.25 h [2]: 11%
15 | CCNC(=O)c1cc(F)c(-c2cc3nnn(C4CCN(c5ncc(CC)cn5)CC4)c3cn2)cc1F | 0.24 (≈ 0.118 µg/mL) | 2 | –
16 | CCc1cnc(N2CCC(n3ncc4cc(-c5ccc(S(C)(=O)=O)cc5)c(C)cc43)CC2)nc1 | – | 70 | –
17 | CCc1cnc(N2CCC(n3ncc4cc(-c5ccc(S(C)(=O)=O)cc5)ccc43)CC2)nc1 | < 0.11 | 14 | –
18 | CCNC(=O)c1ccc(-c2cc3nnn(C4CCN(c5ncc(CC)cn5)CC4)c3cn2)c(C)c1 | < 0.09 | 19 | –
19 | CCc1cnc(N2CCC(n3nnc4cc(-c5ccc(S(C)(=O)=O)cc5)ccc43)CC2)nc1 | < 0.13 | 31 | –
20 | CC(C)OC(=O)N1CCC(n2nnc3cc(-c4cc(F)c(C(=O)N5CCCC5)cc4F)ncc32)CC1 | 15.9 (≈ 7.93 µg/mL) | 65 | Papp [4]: 97 ×10⁻⁶ cm/s; Vd [5]: 0.557 L/kg; half-life [6]: 14.5 min; metabolised at 0.25 h [2]: 9.3%; bioavailability [7]: 16.7%; AUC(0-inf) [8]: 1030 ng·h/mL; clearance [9]: 27.2 mL/min/kg
21 | CCc1cnc(N2CCC(n3nnc4cc(-c5ccc(S(C)(=O)=O)cc5F)ncc43)CC2)nc1 | < 0.12 | 7 | –
22 | CC(C)NC(=O)c1cc(F)c(-c2cc3nnn(C4CCN(C(=O)OC(C)C)CC4)c3cn2)cc1F | 0.84 (≈ 0.409 µg/mL) | 33 | –
23 | CCNC(=O)c1ccc(-c2cc3nnn(C4CCN(c5ncc(CC)cn5)CC4)c3cn2)c(Cl)c1 | 0.24 (≈ 0.118 µg/mL) | 13 | –
24 | CCNC(=O)c1ccc(-c2cc3nnn(C4CCN(c5ncc(CC)cn5)CC4)c3cn2)cc1C | 1.79 (≈ 0.842 µg/mL) | 18 | –
25 | CCNC(=O)c1cc(C)c(-c2cc3nnn(C4CCN(c5ncc(CC)cn5)CC4)c3cn2)c(C)c1 | 1.86 (≈ 0.901 µg/mL) | 83 | –
26 | CCNC(=O)c1ccc(-c2cc3nnn(C4CCN(c5ncc(CC)cn5)CC4)c3cn2)c(F)c1 | – | 15 | –
27 | CCc1cnc(N2CCC(n3ncc4c(C)c(-c5ccc(S(C)(=O)=O)cc5)ccc43)CC2)nc1 | – | 3420 | –
